The values below come from ChEMBL document CHEMBL4339237, “Bulbiferates A and B: Antibacterial Acetamidohydroxybenzoates from a Marine Proteobacterium, Microbulbifer sp” (2019).

Converted amounts (≈) assume the structure as drawn. The source made the active and inactive calls. No cut-off for these calls is given here.

For experiment [1], the system named is Staphylococcus aureus. In words: Antibacterial activity against methicillin-resistant Staphylococcus aureus ATCC 33591 by agar diffusion assay. The format is functional, organism-based.
Experiment [2] relates to Staphylococcus aureus. Briefly: Antibacterial activity against methicillin-sensitive Staphylococcus aureus ATCC 25913 incubated for 18 hrs by dilution antimicrobial susceptibility test. The format is functional. As to conditions: ATCC 25913, 18 h. Summed up: (§1)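 Broth dilution susceptibility method for aerobic bacteria in 96-well plates. Compounds dissolved in DMSO and serially diluted to 10 concentrations (0.5–256 μg/mL). Geneticin served as positive control for E. coli and vancomycin for MSSA. Tested in duplicate, with eight untreated media controls per plate. Incubated 18 h at 33 °C. MIC taken as lowest concentration preventing visible growth.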

For experiment [3], the system named is Escherichia coli. In words: Antibacterial activity against Escherichia coli ATCC 25922 incubated for 18 hrs by dilution antimicrobial susceptibility test. The format is functional. As to conditions: ATCC 25922, 18 h. Summed up: as §1
Experiment [4] deals with Staphylococcus aureus. In words: Antibacterial activity against methicillin-sensitive Staphylococcus aureus ATCC 25913 by agar diffusion assay. The format is functional.
For experiment [5], the system named is Escherichia coli. Briefly: Antibacterial activity against Escherichia coli ATCC 25922 by agar diffusion assay. The format is functional.

With `CCCCCCCCCCOC(=O)c1ccc(O)c(NC(C)=O)c1`, in experiment [1], the outcome was inactive. Also, the MIC in experiment [2] and in experiment [3] was above 200 µg/mL throughout. The “diameter of the inhibition zone (DIZ)” value in experiment [4] came to 10 mm; in experiment [5], 6 mm.

Take `CCCCCCCCCCCCCCOC(=O)c1ccc(O)c(NC(C)=O)c1`: the MIC in experiment [2] and in experiment [3] was above 200 µg/mL in each case.

For `COC(=O)c1ccc(O)c(NC(C)=O)c1`, the MIC in experiment [2] and in experiment [3] was above 200 µg/mL each time. Moreover, the “diameter of the inhibition zone (DIZ)” value in experiment [4] came out at 7 mm. In addition, the “diameter of the inhibition zone (DIZ)” value in experiment [5] was “inactive”.

`CN[C@@H]1[C@@H](O)[C@@H](O[C@@H]2[C@@H](O)[C@H](O[C@H]3O[C@H]([C@H](C)O)[C@@H](O)[C@H](O)[C@H]3N)[C@@H](N)C[C@H]2N)OC[C@]1(C)O` had a minimum inhibitory concentration (MIC) in experiment [3] of 0.25 µg/mL (≈ 0.503 µM).

For the compound `CCCCCCCCCCCOC(=O)c1ccc(O)c(NC(C)=O)c1`, the result in experiment [1] was inactive. In addition, the minimal inhibitory concentration (MIC) in experiment [2] and in experiment [3] was above 200 µg/mL each time. In addition, the “diameter of the inhibition zone (DIZ)” value in experiment [4] and in experiment [5] was 5 mm in each case.

Turning to `CCCCCCCCOC(=O)c1ccc(O)c(NC(C)=O)c1`, the MIC in experiment [2] and in experiment [3] was above 200 µg/mL each time. Also, in experiment [4], the “diameter of the inhibition zone (DIZ)” value is on record as 5 mm. Moreover, the “diameter of the inhibition zone (DIZ)” value in experiment [5] is “inactive”.
